# RAD54 branch: RAD54 (human) branch migration inhibition; Q92698; RAD54 Holliday junction branch migration, FAM/BHQ fluorescence; inhibition, % at 10.4 µM; hit rate 0.14% among 360,000;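 active = mean normalized replicate activity at least 40 and at least half of replicates scoring 40 or more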;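 also: 0% = median of neutral control wells and 100% = median of positive control wells; inhibitors cause a drop in the FAM fluorescence signal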
# Target sequence (Q92698 whole entry, looked up): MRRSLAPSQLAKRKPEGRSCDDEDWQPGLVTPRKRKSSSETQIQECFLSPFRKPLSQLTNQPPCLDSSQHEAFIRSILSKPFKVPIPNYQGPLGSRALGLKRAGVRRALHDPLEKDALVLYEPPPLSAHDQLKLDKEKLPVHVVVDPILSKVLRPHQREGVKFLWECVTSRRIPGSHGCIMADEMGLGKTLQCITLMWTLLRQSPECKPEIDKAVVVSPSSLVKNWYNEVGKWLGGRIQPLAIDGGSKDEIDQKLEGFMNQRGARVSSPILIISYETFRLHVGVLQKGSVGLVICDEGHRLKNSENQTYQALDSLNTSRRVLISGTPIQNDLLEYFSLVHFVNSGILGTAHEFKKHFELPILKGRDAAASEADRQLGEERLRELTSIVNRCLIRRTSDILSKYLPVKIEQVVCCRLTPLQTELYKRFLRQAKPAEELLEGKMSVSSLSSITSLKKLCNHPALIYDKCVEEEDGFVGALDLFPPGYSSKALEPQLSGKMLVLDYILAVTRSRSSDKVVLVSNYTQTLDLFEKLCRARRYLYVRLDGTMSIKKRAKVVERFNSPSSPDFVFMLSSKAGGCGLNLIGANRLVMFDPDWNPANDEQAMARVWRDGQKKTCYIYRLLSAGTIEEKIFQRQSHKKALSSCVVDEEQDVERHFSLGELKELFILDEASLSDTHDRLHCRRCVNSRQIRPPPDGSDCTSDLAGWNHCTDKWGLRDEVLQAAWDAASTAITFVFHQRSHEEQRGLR
# RAD52 anneal inh: inhibitors of human RAD52 DNA annealing. P43351. recombinant RAD52 DNA annealing, FRET fluorescence. inhibition, % at 18.7 µM. hit rate 0.46% among 360,000. AID 651710;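 active = every replicate showing at least 50% inhibition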
# NSD2 HMT inh: inhibitors of human histone methyltransferase NSD2; NSD2 peptide methylation, AlphaScreen, 120 min; hit rate 0.54% among 310,000; inhibition, % at 12.5 µM; in the data active = inhibition above about 50%
# N-glyco inh: blocks N-linked glycosylation in D54 reporter cells | hit rate 0.23% among 360,000 | reporter increase, % at 12.5 µM | D54 ERlucT glycosylation luciferase reporter, 24 h; percent of 100 nM tunicamycin response;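 active = mean luciferase reporter signal, scaled so untreated is 0 and the glycosylation-blocking control 100, at or above a set limit in every replicate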;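 also: luciferase carries N-glycosylation sites so blocking glycosylation raises the light; 0% = median of neutral control wells and 100% = median of 100 nM tunicamycin wells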
# FN deposition inh: fibronectin deposition inhibition. AH1F fibroblasts, Alexa488-fibronectin deposition fluorescence, overnight. hit rate 0.086% among 350,000. inhibition, % at 12.6 µM. AID 743247;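 active = mean inhibition across replicates of 30% or more, regardless of how many single replicates reach that level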;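 also: positive control wells lacked labelled fibronectin entirely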
#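 Assay system: AH1F fibroblasts / Quantity: 10000 cells per well / Medium: DMEM plus 2% serum, read in PBS / Reagent: labelled fibronectin 24 nM / Dosing: single dose, pinned / Times: 1 h cell attachment, overnight exposure to compound and label / Signal: fluorescence, ex 485 nm, em 525 nm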
# AF4-AF9 inh: MLL-AF4/AF9 protein interaction inhibition; P42568; inhibition, % at 10 µM; hit rate 0.47% among 350,000; AlphaScreen, biotin-AF4 peptide binding to FLAG-AF9;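 active = every replicate reaching a set inhibition limit, whatever the replicate mean, cut at about 25% in these data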;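 also: 0% = plate neutral control median and 100% = total signal loss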
# AlphaScreen art: interferes with AlphaScreen signal, flagging NSD2 false positives; shares compounds with NSD2 HMT inh; AlphaScreen artifact counterscreen, preloaded methylated H4 peptide; AC35, µM (titrated, usually from 10 µM), inactives show at the highest dose activity change, negative = signal loss; hit rate 9.4% among 1,500; AID 1053174; call rule not given here
# The depositor's hits bear a star; . = no result given. Shown are actives, neighbours in structure and some others; about 1.2% of the full set was active somewhere.
SMILES,RAD54 branch,RAD52 anneal inh,NSD2 HMT inh,N-glyco inh,FN deposition inh,AF4-AF9 inh,AlphaScreen art
CCOCCCN(C(=O)c1snc(C(N)=O)c1N)C(C(=O)NCCC(C)C)c1ccc(C)cc1 (centres undefined),.,.,0,.,.,.,.
Nc1c(C(=O)OCC2CCCO2)c2nc3ccccc3nc2n1C1CCCCC1 (centres undefined),-1,-13,76*,7,.,3,-7%
O=C(CCN1CCCCC1)N[C@H]1CC[C@H](CCNS(=O)(=O)c2ccccc2)O[C@H]1CO,6,-9,.,.,.,0,.
C[C@@H]1CN([C@H](C)CO)C(=O)c2cc(NC(=O)Nc3ccc4c(c3)OCO4)ccc2O[C@H]1CN(C)Cc1ccc(C(F)(F)F)cc1,0,7,.,.,.,4,.
COc1cccc(NC(=O)N[C@@H]2CC[C@H](CC(=O)Nc3ccc(-c4ccccc4)cc3)O[C@@H]2CO)c1,-15,4,.,.,9,2,.
CCOc1ccc(NC(=S)Nc2ccc3nsnc3c2)cc1,.,.,136*,4,.,.,2%
COc1ccccc1NC(=O)c1ccc(NC(=O)C2COc3ccccc3O2)cc1 (centres undefined),3,-8,76*,-5,-23,0,1%
C[C@@H]1C[C@@H]2OC(=O)[C@]3(C)[C@H]2[C@@H](OC3(C)O)[C@]2(C)C(=O)C=C[C@H]12 (some centres undefined),-8,1,.,6,8,-2,.
CCNCCNc1ccc(Cl)cc1[N+](=O)[O-],9,.,64*,-3,2,.,-3%
CCOc1cccc2cc(-c3csc(NC(=O)CCC(=O)NC4CCCC4)n3)c(=O)oc12,.,.,5,.,.,.,.
CCN1CCC(CNCc2cn(-c3ccc(OC)cc3)nc2-c2ccccc2Cl)C1 (centres undefined),.,50,75*,-3,5,22,-4%
O=C(C[C@H]1CC[C@@H]2[C@H](COC[C@@H](O)CN2Cc2cccc(C(F)(F)F)c2)O1)NCCc1ccccc1,-6,-3,.,.,-2,-9,.
CCC(=O)N1[C@@H](CO)[C@@H]2c3ccccc3N(C(=O)c3ccc4c(c3)OCO4)C[C@@H]21,-3,-1,.,.,.,-3,.
CCOC(=O)c1c(C)[nH]c(C(=O)OCC(=O)Nc2cc(C)ccc2OC)c1C,1,.,1,-1,3,.,.
Oc1ccc(/C=N/N2CCOCC2)c(O)c1O,.,-23,87*,0,-10,-14,-2%
COc1cccc(CNC(=O)CSc2nnc3c(n2)[nH]c2ccccc23)c1,-5,-6,56*,-1,-5,1,3%
CC1CCCCN1C(=O)CCNC(=O)Cn1cnc2ccccc2c1=O (centres undefined),11,-16,94*,2,-2,3,1%
C[C@H]1CN([C@@H](C)CO)S(=O)(=O)c2ccc(-c3ccccc3)cc2O[C@@H]1CN(C)C,1,8,.,.,.,-1,.
Cc1noc(C)c1S(=O)(=O)Nc1ccc2c(c1)C(=O)N([C@H](C)CO)C[C@H](C)[C@@H](CN(C)C(=O)NC1CCCCC1)OCCCC[C@H](C)O2,-1,-59,.,.,.,-3,.
O=C(O)c1ccc2cccnc2c1O,3,-3,61*,0,-3,-3,-5%
O=C(NC1(O)C(=O)c2ccccc2C1=O)c1ccccc1,.,.,110*,-2,.,.,3%
CCOC(=O)c1c(C)oc2c1c(C=NCCC(=O)O)c(O)c1ccccc12,2,-189,164*,0,-3,2,0%
COc1ccc(NC(=S)Nc2ccc3nsnc3c2)cc1,-5,.,137*,1,3,.,1%
O=C(NCc1cccnc1)c1ccc2c(c1)OCO2,1,-2,66*,2,-2,.,-3%
C[C@H]1CN([C@@H](C)CO)C(=O)Cc2cc(NC(=O)c3ccncc3)ccc2O[C@@H]1CN(C)Cc1ccc(Cl)c(Cl)c1,-2,13,.,.,.,1,.
CCOc1ccc(C2Nc3ccc4ccccc4c3-c3c2c(=O)oc2ccccc32)cc1 (centres undefined),.,.,-1,12,6,.,.
COc1ccc(NC(=O)N(C)C[C@@H]2OCCCC[C@@H](C)Oc3ccc(NC(=O)NC(C)C)cc3C(=O)N([C@@H](C)CO)C[C@H]2C)cc1,-3,-6,.,.,.,-3,.
O=C(NNC(=S)Nc1ccccc1)c1ccco1,-13,.,119*,0,.,.,-3%
C[C@H]1CN(C)C(=O)Cc2ccccc2O[C@@H]1CN(C)C,.,.,.,.,6,.,.
